From ChEMBL document CHEMBL3779805, “Orally bioavailable pyridine and pyrimidine-based Factor XIa inhibitors: Discovery of the methyl N-phenyl carbamate P2 prime group” (Bioorg Med Chem, 2016)

Assays:
[1] = Volume of distribution at steady state in beagle dog plasma at 0.19 mg/kg, iv and 0.19 mg/kg, po by LC-MS/MS method; format: ADME, organism-based, Canis lupus familiaris; conditions: read-out: Vdss
In short: (§1)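 Dogs dosed iv and po in N-in-1 (cassette) format. The same vehicle was used for both routes: 70% water, 10% ethanol, 10% dimethylacetamide, 10% polypropylene glycol.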

[2] = Oral bioavailability in beagle dog plasma at 0.19 mg/kg by LC-MS/MS method; format: ADME, organism-based, Canis lupus familiaris; in short: as §1
[3] = AUC in beagle dog plasma at 0.19 mg/kg, iv and 0.19 mg/kg, po by LC-MS/MS method; format: ADME, organism-based, Canis lupus familiaris; in short: as §1
[4] = Clearance in beagle dog plasma at 0.19 mg/kg, iv and 0.19 mg/kg, po administered in cassette format by LC-MS/MS method; format: ADME, organism-based, Canis lupus familiaris; in short: as §1
Coagulation factor XI = Coagulation factor XI (Homo sapiens, UniProt P03951)
Plasma = assay: Anticoagulant activity in human plasma assessed as concentration required for 50% increase in activated partial thromboplastin time by automated coagulation analyzer; format: functional
In short: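 aPTT clotting assay in pooled normal human plasma on an automated coagulation analyzer with commercial reagents. EC1.5x is the inhibitor plasma concentration giving a 50% increase in clotting time over the no-inhibitor control.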

[5] = Half life in beagle dog plasma at 0.19 mg/kg, iv and 0.19 mg/kg, po by LC-MS/MS method; format: ADME, organism-based, Canis lupus familiaris; in short: as §1
[6] = Volume of distribution at steady state in beagle dog plasma at 0.4 mg/kg, iv and 0.8 mg/kg, po by LC-MS/MS method; format: ADME, organism-based, Canis lupus familiaris; conditions: read-out: Vdss; in short: as §1
[7] = Oral bioavailability in beagle dog plasma at 0.8 mg/kg by LC-MS/MS method; format: ADME, organism-based, Canis lupus familiaris; in short: as §1
[8] = AUC in beagle dog plasma at 0.4 mg/kg, iv and 0.8 mg/kg, po by LC-MS/MS method; format: ADME, organism-based, Canis lupus familiaris; in short: as §1
[9] = Clearance in beagle dog plasma at 0.4 mg/kg, iv and 0.8 mg/kg, po administered in cassette format by LC-MS/MS method; format: ADME, organism-based, Canis lupus familiaris; in short: as §1
[10] = Half life in beagle dog plasma at 0.4 mg/kg, iv and 0.8 mg/kg, po by LC-MS/MS method; format: ADME, organism-based, Canis lupus familiaris; in short: as §1
[11] = Volume of distribution at steady state in beagle dog plasma at 0.25 mg/kg, iv and 0.2 mg/kg, po by LC-MS/MS method; format: ADME, organism-based, Canis lupus familiaris; conditions: read-out: Vdss; in short: as §1
[12] = Oral bioavailability in beagle dog plasma at 0.2 mg/kg by LC-MS/MS method; format: ADME, organism-based, Canis lupus familiaris; in short: as §1
[13] = AUC in beagle dog plasma at 0.25 mg/kg, iv and 0.2 mg/kg, po by LC-MS/MS method; format: ADME, organism-based, Canis lupus familiaris; in short: as §1
Canis familiaris [14] = assay: AUC in beagle dog plasma at 1 mg/kg, po dosed in discrete format by LC-MS/MS method; format: ADME, organism-based, Canis lupus familiaris; conditions: in vivo
In short: (§2)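 Discrete oral dosing in dog at 1 mpk. Oral vehicle: 70% PEG400, 20% TPGS, 10% ethanol.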

Coagulation factor X = Coagulation factor X (Homo sapiens, UniProt P00742); assay: Inhibition of human coagulation factor 10a assessed as reduction in release of p-nitroaniline after 10 to 120 mins by Michaelis-Menten equation analysis
In short: (§3)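 Purified human enzymes with commercial synthetic peptide substrates. IC50 from 4–11 inhibitor concentrations, run in duplicate at a fixed substrate concentration (standard error <20%). Ki = IC50/(1+S/Km), assuming competitive inhibition.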

Prothrombin = Prothrombin (Homo sapiens, UniProt P00734); assay: Inhibition of human coagulation thrombin assessed as reduction in release of p-nitroaniline after 10 to 120 mins by Michaelis-Menten equation analysis; in short: as §3
Trypsin = Trypsin (Homo sapiens, UniProt P07477+P07478+P35030); assay: Inhibition of human coagulation trypsin assessed as reduction in release of p-nitroaniline after 10 to 120 mins by Michaelis-Menten equation analysis; format: protein assay; in short: as §3
Plasma kallikrein = Plasma kallikrein (Homo sapiens, UniProt P03952); assay: Inhibition of human plasma kallikrein assessed as reduction in release of p-nitroaniline after 10 to 120 mins by Michaelis-Menten equation analysis; format: cell-free; in short: as §3
[15] = target: Vitamin K-dependent protein C (Homo sapiens, UniProt P04070); assay: Inhibition of human activated protein C assessed as reduction in release of p-nitroaniline after 10 to 120 mins by Michaelis-Menten equation analysis; in short: as §3
Plasminogen = Plasminogen (Homo sapiens, UniProt P00747); assay: Inhibition of human plasmin assessed as reduction in release of p-nitroaniline after 10 to 120 mins by Michaelis-Menten equation analysis; in short: as §3
[16] = target: Tissue-type plasminogen activator (Homo sapiens, UniProt P00750); assay: Inhibition of human TPA assessed as reduction in release of p-nitroaniline after 10 to 120 mins by Michaelis-Menten equation analysis; in short: as §3
[17] = target: Urokinase-type plasminogen activator (Homo sapiens, UniProt P00749); assay: Inhibition of human urokinase assessed as reduction in release of p-nitroaniline after 10 to 120 mins by Michaelis-Menten equation analysis; in short: as §3
[18] = Inhibition of human […] chymotrypsin assessed as reduction in release of p-nitroaniline after 10 to 120 mins by Michaelis-Menten equation analysis
Coagulation factor VII = target: T1, Coagulation factor VII (Homo sapiens, UniProt P08709); assay: Inhibition of human coagulation factor 7a assessed as reduction in release of p-nitroaniline after 10 to 120 mins by Michaelis-Menten equation analysis; in short: as §3
T1 sequence (P08709 whole entry): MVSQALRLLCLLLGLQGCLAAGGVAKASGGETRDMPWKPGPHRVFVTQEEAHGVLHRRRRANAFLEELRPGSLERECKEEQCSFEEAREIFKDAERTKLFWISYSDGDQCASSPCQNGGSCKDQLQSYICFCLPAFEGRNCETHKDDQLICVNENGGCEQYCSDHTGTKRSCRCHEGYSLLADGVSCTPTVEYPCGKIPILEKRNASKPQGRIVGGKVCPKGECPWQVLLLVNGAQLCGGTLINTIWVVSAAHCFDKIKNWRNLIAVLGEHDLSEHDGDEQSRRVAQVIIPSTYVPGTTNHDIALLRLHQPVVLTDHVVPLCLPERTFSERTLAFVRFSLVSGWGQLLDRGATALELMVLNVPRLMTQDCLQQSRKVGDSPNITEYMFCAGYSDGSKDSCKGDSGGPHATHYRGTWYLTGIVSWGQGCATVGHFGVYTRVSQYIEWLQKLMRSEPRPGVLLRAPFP

Canis familiaris [19] = assay: Oral bioavailability in beagle dog plasma at 1 mg/kg dosed in discrete format by LC-MS/MS method; format: ADME, organism-based, Canis lupus familiaris; conditions: in vivo; in short: as §2
Canis familiaris [20] = assay: Clearance in beagle dog plasma at 0.25 mg/kg, iv and 0.2 mg/kg, po administered in cassette format by LC-MS/MS method; format: ADME, organism-based, Canis lupus familiaris; conditions: in vivo; in short: as §1
[21] = Half life in beagle dog plasma at 0.25 mg/kg, iv and 0.2 mg/kg, po by LC-MS/MS method; format: ADME, organism-based, Canis lupus familiaris; in short: as §1

Sequence of Coagulation factor XI (P03951 19-387 limits assumed): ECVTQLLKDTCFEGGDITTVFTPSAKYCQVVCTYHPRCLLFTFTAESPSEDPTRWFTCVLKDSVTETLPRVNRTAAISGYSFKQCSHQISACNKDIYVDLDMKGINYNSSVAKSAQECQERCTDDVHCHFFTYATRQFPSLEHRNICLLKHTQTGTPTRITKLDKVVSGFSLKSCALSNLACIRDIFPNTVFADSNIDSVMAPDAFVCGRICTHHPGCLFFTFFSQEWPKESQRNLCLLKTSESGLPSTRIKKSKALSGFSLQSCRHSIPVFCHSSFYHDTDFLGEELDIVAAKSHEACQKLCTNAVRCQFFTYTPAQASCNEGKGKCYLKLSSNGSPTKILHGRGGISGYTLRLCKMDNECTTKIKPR
Sequence of Coagulation factor XI (P03951 388-625 limits assumed): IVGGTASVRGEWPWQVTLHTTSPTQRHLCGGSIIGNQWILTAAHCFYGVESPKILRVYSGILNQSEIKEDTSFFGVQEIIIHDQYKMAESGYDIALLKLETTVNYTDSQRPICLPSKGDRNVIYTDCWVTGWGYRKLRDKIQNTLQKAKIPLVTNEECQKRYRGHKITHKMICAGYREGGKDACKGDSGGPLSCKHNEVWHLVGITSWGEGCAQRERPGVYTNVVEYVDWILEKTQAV
Sequence of Coagulation factor X (P00742 41-179 limits assumed): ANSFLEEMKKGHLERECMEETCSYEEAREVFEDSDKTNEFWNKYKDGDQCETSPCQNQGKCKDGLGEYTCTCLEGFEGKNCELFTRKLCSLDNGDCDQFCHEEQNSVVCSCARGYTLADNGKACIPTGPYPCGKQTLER
Sequence of Coagulation factor X (P00742 235-488 limits assumed): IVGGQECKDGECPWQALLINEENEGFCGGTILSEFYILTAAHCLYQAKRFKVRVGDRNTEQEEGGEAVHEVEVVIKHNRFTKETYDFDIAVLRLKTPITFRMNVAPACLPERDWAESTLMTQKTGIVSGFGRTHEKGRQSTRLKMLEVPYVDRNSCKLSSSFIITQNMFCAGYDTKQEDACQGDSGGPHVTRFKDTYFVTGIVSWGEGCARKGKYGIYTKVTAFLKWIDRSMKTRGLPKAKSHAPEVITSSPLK
Sequence of Vitamin K-dependent protein C (P04070 43-197 limits assumed): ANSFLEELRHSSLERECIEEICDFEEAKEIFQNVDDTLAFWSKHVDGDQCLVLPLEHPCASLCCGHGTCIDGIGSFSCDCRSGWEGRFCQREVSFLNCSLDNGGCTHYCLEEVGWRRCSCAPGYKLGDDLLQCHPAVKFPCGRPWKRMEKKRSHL
Sequence of Vitamin K-dependent protein C (P04070 212-461 limits assumed): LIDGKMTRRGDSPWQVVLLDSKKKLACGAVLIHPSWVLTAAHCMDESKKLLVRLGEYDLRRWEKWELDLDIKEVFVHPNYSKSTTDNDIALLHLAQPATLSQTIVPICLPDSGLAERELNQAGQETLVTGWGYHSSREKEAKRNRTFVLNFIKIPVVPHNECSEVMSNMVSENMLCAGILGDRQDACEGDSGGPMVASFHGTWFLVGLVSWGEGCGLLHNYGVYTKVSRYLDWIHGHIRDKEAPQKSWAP
Sequence of Plasma kallikrein (P03952 20-390 limits assumed): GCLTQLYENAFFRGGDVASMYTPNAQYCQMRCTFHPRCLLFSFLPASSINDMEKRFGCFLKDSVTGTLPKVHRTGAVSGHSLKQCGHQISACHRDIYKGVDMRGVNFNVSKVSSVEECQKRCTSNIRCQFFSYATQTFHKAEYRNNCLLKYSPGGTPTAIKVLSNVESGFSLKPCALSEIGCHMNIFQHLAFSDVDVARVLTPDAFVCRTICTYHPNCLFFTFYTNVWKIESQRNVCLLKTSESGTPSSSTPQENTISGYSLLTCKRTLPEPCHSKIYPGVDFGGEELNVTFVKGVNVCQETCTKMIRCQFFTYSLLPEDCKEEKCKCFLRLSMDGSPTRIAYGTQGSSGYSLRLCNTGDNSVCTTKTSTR
Sequence of Plasma kallikrein (P03952 391-638 limits assumed): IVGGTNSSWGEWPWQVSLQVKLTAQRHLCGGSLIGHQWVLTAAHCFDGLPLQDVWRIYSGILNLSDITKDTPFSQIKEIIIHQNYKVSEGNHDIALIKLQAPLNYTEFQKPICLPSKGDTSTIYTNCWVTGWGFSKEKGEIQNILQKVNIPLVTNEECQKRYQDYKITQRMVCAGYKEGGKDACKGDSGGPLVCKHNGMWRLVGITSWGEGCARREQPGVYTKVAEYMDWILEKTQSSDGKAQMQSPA
Sequence of Tissue-type plasminogen activator (P00750 whole entry): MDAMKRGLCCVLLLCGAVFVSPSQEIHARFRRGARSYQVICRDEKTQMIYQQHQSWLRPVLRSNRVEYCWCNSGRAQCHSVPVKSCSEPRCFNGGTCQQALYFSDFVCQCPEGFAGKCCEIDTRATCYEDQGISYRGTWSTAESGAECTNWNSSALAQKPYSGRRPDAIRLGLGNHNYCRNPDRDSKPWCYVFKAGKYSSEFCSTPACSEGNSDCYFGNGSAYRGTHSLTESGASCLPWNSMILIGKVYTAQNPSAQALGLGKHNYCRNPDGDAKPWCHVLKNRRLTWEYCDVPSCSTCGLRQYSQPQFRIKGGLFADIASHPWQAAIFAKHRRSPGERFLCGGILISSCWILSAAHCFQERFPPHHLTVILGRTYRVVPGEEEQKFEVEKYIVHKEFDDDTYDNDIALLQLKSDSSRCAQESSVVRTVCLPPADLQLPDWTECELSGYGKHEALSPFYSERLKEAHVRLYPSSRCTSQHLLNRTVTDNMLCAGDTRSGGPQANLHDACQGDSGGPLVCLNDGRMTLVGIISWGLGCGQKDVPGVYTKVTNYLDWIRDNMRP
Sequence of Plasminogen (P00747 97-580 limits assumed): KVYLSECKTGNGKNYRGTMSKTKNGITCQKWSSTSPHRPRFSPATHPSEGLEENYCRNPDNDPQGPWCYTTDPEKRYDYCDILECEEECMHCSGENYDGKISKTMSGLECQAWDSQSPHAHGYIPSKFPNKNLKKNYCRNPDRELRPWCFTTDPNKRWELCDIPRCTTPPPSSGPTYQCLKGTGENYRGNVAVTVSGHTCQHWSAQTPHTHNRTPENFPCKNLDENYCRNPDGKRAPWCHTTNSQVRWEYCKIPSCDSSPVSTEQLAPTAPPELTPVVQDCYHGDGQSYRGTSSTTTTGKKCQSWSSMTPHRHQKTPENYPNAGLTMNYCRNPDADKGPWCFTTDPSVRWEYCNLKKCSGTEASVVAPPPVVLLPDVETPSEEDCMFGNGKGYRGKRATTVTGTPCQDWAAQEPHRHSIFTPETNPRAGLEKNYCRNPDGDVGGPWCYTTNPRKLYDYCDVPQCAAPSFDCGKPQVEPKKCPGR
Sequence of Plasminogen (P00747 581-810 limits assumed): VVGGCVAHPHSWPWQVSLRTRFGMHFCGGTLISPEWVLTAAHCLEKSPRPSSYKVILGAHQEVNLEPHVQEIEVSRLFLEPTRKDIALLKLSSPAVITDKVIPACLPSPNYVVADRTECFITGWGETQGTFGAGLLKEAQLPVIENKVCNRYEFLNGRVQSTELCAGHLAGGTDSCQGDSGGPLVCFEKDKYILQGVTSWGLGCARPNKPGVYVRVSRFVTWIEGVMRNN

SMILES: COC(=O)Nc1ccc(-c2cc([C@H](Cc3ccccc3)NC(=O)/C=C/c3cc(Cl)ccc3-n3cnnn3)ccn2)cc1
- Vd [1]: 1.6 L/kg
- bioavailability [2]: 34%
- AUC [3]: 0.28 µM·h
- clearance [4]: 5.6 mL/min/kg
- Ki (Coagulation factor XI): 0.011 µM
- EC1.5 (Plasma): 26 µM
- half-life [5]: 3.7 h

SMILES: COC(=O)Nc1ccc(-c2cc([C@H](Cc3ccccc3)NC(=O)[C@H]3CC[C@H](CN)CC3)[nH]c(=O)c2)cc1
- Vd [6]: 0.8 L/kg
- bioavailability [7]: < 1%
- AUC [8]: 0.01 µM·h
- Ki (Coagulation factor XI): 0.0024 µM
- EC1.5 (Plasma): 0.4 µM
- clearance [9]: 0.283 mL/min/kg
- half-life [10]: 1.1 h

SMILES: COC(=O)Nc1ccc(-c2ccnc([C@H](Cc3ccccc3)NC(=O)/C=C/c3cc(Cl)ccc3-n3cnnn3)c2)cc1
- Vd [11]: 3.9 L/kg
- bioavailability [12]: 34%
- AUC [13]: 0.267 µM·h
- AUC (Canis familiaris [14]): 1.878 µM·h
- Ki (Coagulation factor X): 1.13 µM
- Ki (Prothrombin): > 13.3 µM
- Ki (Trypsin): > 6.218 µM
- Ki (Plasma kallikrein): 1.85 µM
- Ki [15]: > 30.2 µM
- Ki (Plasminogen): 12.5 µM
- Ki [16]: 10.5 µM
- Ki [17]: > 29.7 µM
- Ki [18]: 29.5 µM
- Ki (Coagulation factor VII): > 13.4 µM
- Ki (Coagulation factor XI): 0.023 µM
- F (Canis familiaris [19]): 53%
- EC1.5 (Plasma): >40 µM
- clearance (Canis familiaris [20]): 6.1 mL/min/kg
- half-life [21]: 8 h
